Screens deposited in PubChem BioAssay by several laboratories.
A selection: hits, their analogues and other compounds. The true share with any hit is near 3.5%.
ABCB1 inh = ABCB1 efflux pump inhibitors, primary screen, cell-based, multiplex, flow cytometry, ABCG2 counter-screen; inhibition, % at 6.6 µM; ATP-dependent translocase ABCB1 (Homo sapiens), P08183; AID 1326, 2008; CCRF-Adr cells, JC-1 efflux; 190,000 tested, 0.067% active; in the data active = inhibition above about 40%;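 also: higher value means more JC-1 retained so stronger ABCB1 efflux block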
Target sequence (P08183 whole entry, looked up): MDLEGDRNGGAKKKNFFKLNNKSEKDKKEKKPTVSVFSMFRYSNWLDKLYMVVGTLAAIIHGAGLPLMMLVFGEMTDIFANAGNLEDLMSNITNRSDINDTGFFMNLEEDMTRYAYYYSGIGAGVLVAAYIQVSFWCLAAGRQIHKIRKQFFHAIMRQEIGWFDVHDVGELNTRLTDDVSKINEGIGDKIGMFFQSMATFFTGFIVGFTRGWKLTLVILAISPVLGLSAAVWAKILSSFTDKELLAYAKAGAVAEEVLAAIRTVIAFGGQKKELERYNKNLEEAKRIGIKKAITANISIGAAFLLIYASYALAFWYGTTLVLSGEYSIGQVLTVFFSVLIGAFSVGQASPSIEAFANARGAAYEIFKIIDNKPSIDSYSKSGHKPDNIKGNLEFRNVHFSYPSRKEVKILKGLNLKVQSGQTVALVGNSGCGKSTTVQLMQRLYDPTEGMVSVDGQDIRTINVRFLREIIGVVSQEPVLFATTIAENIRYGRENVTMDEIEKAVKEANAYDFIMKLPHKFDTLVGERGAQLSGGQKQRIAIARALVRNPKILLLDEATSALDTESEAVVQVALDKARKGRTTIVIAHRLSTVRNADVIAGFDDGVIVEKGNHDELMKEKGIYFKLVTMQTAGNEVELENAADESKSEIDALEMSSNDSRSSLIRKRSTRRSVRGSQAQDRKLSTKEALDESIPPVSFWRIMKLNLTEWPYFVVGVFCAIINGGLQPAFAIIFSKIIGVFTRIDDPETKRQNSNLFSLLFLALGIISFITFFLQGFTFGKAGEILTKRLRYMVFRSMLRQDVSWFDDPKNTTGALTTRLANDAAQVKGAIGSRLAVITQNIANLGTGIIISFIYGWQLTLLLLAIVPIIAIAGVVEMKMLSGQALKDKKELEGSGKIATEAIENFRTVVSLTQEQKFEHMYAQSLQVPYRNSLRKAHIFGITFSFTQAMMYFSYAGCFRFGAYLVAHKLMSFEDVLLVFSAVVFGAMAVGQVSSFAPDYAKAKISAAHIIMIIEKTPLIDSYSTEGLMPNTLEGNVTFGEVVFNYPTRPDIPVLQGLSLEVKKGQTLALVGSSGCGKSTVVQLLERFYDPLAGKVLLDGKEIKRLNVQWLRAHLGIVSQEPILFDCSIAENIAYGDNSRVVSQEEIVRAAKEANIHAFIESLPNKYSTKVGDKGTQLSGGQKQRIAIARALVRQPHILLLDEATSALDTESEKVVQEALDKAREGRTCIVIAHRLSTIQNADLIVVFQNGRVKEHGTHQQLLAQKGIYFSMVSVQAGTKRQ
MEKK3 PB1 HTS = modulators of MEKK3-MEK5 PB1 binding, primary screen, biochemical, wildtype MEKK3, multiplex bead flow cytometry, Alexa488-MEK5. Mitogen-activated protein kinase kinase kinase 3 (Homo sapiens), Q99759. bead-based flow cytometry, Alexa488-MEK5 binding to MEKK3; actives lie on both sides; 0 = blocked by unlabeled MEK5, 100 = vehicle. binding response (% of control), % at 10 µM. 290,000 tested, 1.4% active;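 active = binding response more than 3 SD above or below the average of its plate-row segment, actives on both sides; inconclusive = wells at one plate position flagged as instrument error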;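 also: Alexa488 bead fluorescence after subtracting the streptavidin-only scavenger bead signal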
MEKK2mut PB1 HTS = MEK5 binding signal on mutant MEKK2 PB1, primary screen, biochemical, multiplex bead flow cytometry, Alexa488-MEK5; Alexa488-MEK5 binding to MEKK2 mutant; percent response, % at 10 µM; 290,000 tested, 0.35% active; AID 1530, 2009; in the data active = percent response above about 24%, passing the limit was not always enough
MEKK2wt PB1 HTS = modulators of MEK5 binding to wildtype MEKK2, primary screen, biochemical, multiplex bead flow cytometry, Alexa488-MEK5. binding response (% of control), % at 10 µM. AID 1531, 2009. 290,000 tested, 1.1% active. Alexa488-MEK5 binding to MEKK2 WT; actives lie on both sides. Mitogen-activated protein kinase kinase kinase 2 (Homo sapiens), Q9Y2U5; in the data active = binding response below about 67% or above about 130%; inconclusive = no clear call, values can overlap the other calls; inactive = in between
ABCG2 inh = ABCG2 efflux pump inhibitors, primary screen, multiplex with ABCB1, IgMXP3 cells, flow cytometry | JC-1 efflux | 190,000 tested, 0.1% active | Broad substrate specificity ATP-binding cassette transporter ABCG2 (Homo sapiens), Q9UNQ0 | inhibition, % at 6.6 µM;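 active = inhibition above 80%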
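Test system: IgMXP3 (ABCG2) plus far-red-tagged CCRF-Adr (ABCB1) cells. Reagent: JC-1 dye as substrate. Timing: 10 min exposure at 25 °C with rotation, no wash. Measured by: flow cytometric JC-1 green MFI at 530 nm. Read-out: percent efflux inhibition, scaled nicardipine 100% to DMSO 0%. Control set: nicardipine and DMSO wells.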
WT yeast gro inh = growth inhibition of WT strain, primary screen, mitochondrial fusion inhibitor project, WT and mutant strains, chemical genetic | mitochondrial fusion phenotypic screen | inhibition, % at 10 µM | 190,000 tested, 2.1% active; in the data active = inhibition above about 58%; tested in S. cerevisiae
Hits are given with their value; - = inactive; ? = inconclusive; . = no result given; [ ] = remark or other dose.

SMILES	ABCB1 inh	MEKK3 PB1 HTS	MEKK2mut PB1 HTS	MEKK2wt PB1 HTS	ABCG2 inh	WT yeast gro inh
Cc1ccccc1N1CCN(C(=O)c2ccc(Oc3ccc(C(F)(F)F)cn3)cc2)CC1	-	-	-	-	-	75
CCCCN(CCCC)C(=S)NC(=O)c1ccccc1Cl	-	-	-	-	-	64
C(=N\N(Cc1ccccc1)c1ccccc1)/c1ccco1	-	-	-	-	-	-
Cc1c(C(=O)N(C)C)sc2nc(-c3ccccn3)[nH]c(=O)c12	-	-	-	-	-	-
COc1ccc(/C(N)=N/O)c(OC)c1	-	-	-	-	-	-
COC(C(=O)Nc1ccnn1C1CCN(C(=O)c2ccc(C=O)cc2)CC1)c1ccccc1 (configuration not stated)	.	-	-	-	.	.
Cc1ccc(CNC(=O)[C@@H](NC(=O)C2CCN(C(=O)[C@@H](N)CC(C)C)CC2)C(C)C)cc1	.	-	-	-	.	.
Cc1cccc(N(CC(O)CON=C2c3ccccc3-c3ccccc32)S(C)(=O)=O)c1 (configuration not stated)	-	-	-	-	-	62.9
CCc1ccc(NC(=S)N2CCCCCCC2)cc1	-	-	-	-	-	64.3
Cc1ccc(/C=C/C2=NN(Cc3ccccc3)C(=O)CC2)cc1	-	-	-	-	-	-
CCOc1cc(/C=C2\CN(CC)C/C(=C\c3ccc(O)c(OCC)c3)C2=O)ccc1O	.	-	-	-	.	.
Cc1ccc(S(=O)(=O)Nc2c(C)nn(C)c2C)cc1	-	-	-	-	-	-
Cc1ccc(CSc2nnc(-c3ccccc3N)c(=O)[nH]2)cc1	-	-	-	-	-	63.2
O=[N+]([O-])c1ccc(N/N=C/c2c[nH]c3ccccc23)c(S(=O)(=O)Nc2ccc(Cl)cc2)c1	-	.	.	.	-	95
CCOC(=O)c1c(-c2ccc(OC)cc2)csc1NC(=O)C1CCCO1 (configuration not stated)	-	-	-	-	-	-
COc1ccc(Cl)cc1NC(=S)NCCSc1ccc(C)cc1	-	-	-	-	-	78.0
COC(=O)C1=C(C)N(Cc2ccccc2)C(=S)N[C@H]1c1cccc(F)c1	.	-	-	-	.	.
CN(C)c1ncc(S(=O)(=O)c2ccc(Cl)cc2)c(-c2ccc(Cl)cc2Cl)n1	-	.	.	.	-	66.4
CCCCSc1nnc(-c2ccccc2)c2ccccc12	-	-	-	-	-	82
COC(=O)c1ccc(Oc2cc(C)nc(-n3nc(C)cc3C)n2)cc1	-	-	-	-	-	70.3
Cc1cccc(C)c1Nc1c(-c2ccccn2)nc2ccccn12	-	-	-	-	-	-
COc1ccc(C=O)cc1CSc1ncccc1C(=O)O	.	-	-	-	.	.
CS(=O)(=O)N1CCC(Oc2cccc(C(=O)NCCCOc3cccnc3)c2)CC1	.	-	-	-	.	.
CN(C)C(=S)SCC(=O)Nc1ccc(Cl)cc1Cl	-	-	-	-	-	-
Cc1nnc(SCC(=O)NNC(=O)c2ccccc2)n1-c1ccccc1	.	-	-	-	-	-
SMILES	ABCB1 inh	MEKK3 PB1 HTS	MEKK2mut PB1 HTS	MEKK2wt PB1 HTS	ABCG2 inh	WT yeast gro inh
O=C(CCl)Nc1ccccc1Sc1ccccc1	-	-	-	-	-	-
CCCCc1ccc(NC(=S)N2CCCC(C)C2)cc1 (configuration not stated)	-	-	-	-	-	74.5
CCOC(=O)c1c(CSc2ccccc2)n(C)c2cc(Br)c(O)c(CN(C)C)c12	.	-	-	-	.	.
Cc1ccc(-c2cc(C(=O)N3CC4(C)CC3CC(C)(C)C4)no2)cc1 (configuration not stated)	.	-	-	-	.	.
CCCN(CCC)C(=O)CC(c1ccccc1)c1ccc(C)cc1O (configuration not stated)	-	-	-	-	-	-
CN(CCOC(=O)c1ccc2c(c1)OCCO2)Cc1ccccc1	-	-	-	-	-	-
C/C(=N/Nc1nc(-c2ccccc2)cc(-c2ccc(F)cc2)n1)c1cccc(N)c1	-	-	-	-	-	68
CCOc1ccccc1NC(=O)C(OC(=O)c1ccc(CC)cc1)c1ccccc1 (configuration not stated)	-	-	-	-	-	-
Cc1nccn1CC(=O)N/N=C/c1cccs1	.	-	-	-	.	.
COc1cc2c(cc1OC)CN(C(=O)c1oc3ccccc3c1C)CC2	.	-	-	-	.	.
Cc1cccc(Nc2nc(N)c([N+](=O)[O-])c(N3CC(C)CC(C)C3)n2)c1 (configuration not stated)	-	-	-	-	-	96
O=C(CSc1nc(C2CCCCC2)n(-c2ccccc2)n1)NCCN1C(=O)CSC1=O	-	-	-	-	-	-
CCOC(=O)c1oc2ccc(OC)cc2c1NC(=O)CN1CCN(C)CC1	-	-	-	-	-	-
Cc1cccc(C)c1NC(=O)C1c2cccc[n+]2CC(=O)N1Cc1ccc2c(c1)OCO2 (configuration not stated)	-	-	-	50	-	-
CCn1c(SCC(=O)N/N=C/c2cc(OC)c(O)c(OC)c2)nc2ccccc21	-	-	-	-	-	-
O=C(/C=C/c1cccc([N+](=O)[O-])c1)N1CCN(S(=O)(=O)c2cccs2)CC1	-	-	-	-	-	-
NNC(=O)c1ccc2nc(-c3ccc(Br)cc3)cn2c1	-	-	-	-	-	71
CCOc1ccc(S(=O)(=O)N2CCC(C(=O)N3CCCC3)CC2)cc1C	.	-	-	-	.	.
COCCN(C(=S)Nc1cccc(C)c1)C(C)c1cccs1 (configuration not stated)	-	-	-	-	-	59
Cc1cnc(NC(=O)CSc2nnc(N)s2)s1	-	-	-	-8.0	-	-
COc1ccccc1CNC(=O)c1ccc(-c2ccccc2C(F)(F)F)o1	-	-	-	-	-	64
OCCCc1nc2n(n1)C(c1cccs1)C=C(c1ccc(Br)cc1)N2 (configuration not stated)	-	-	-	-	-	60.6
COc1ccc(OC)c(NC(=O)CSc2ncccc2C(=O)O)c1	-	-	-	-	-	-
Cc1ccc(/C=C/C(=O)NC2CCS(=O)(=O)C2)cc1 (configuration not stated)	-	-	-	-	-	-
COc1ccc(C)cc1NC(=O)NNS(=O)(=O)c1ccc(NC(C)=O)cc1	.	39.0[inhibitor]	-	47.0[inhibitor]	.	.
